Assay results of several laboratories.
Protocols differ between the studies behind these lines.
Target: Dual specificity protein kinase TTK (TTK, Homo sapiens, UniProt P33981)
One construct used (P33981 1-857): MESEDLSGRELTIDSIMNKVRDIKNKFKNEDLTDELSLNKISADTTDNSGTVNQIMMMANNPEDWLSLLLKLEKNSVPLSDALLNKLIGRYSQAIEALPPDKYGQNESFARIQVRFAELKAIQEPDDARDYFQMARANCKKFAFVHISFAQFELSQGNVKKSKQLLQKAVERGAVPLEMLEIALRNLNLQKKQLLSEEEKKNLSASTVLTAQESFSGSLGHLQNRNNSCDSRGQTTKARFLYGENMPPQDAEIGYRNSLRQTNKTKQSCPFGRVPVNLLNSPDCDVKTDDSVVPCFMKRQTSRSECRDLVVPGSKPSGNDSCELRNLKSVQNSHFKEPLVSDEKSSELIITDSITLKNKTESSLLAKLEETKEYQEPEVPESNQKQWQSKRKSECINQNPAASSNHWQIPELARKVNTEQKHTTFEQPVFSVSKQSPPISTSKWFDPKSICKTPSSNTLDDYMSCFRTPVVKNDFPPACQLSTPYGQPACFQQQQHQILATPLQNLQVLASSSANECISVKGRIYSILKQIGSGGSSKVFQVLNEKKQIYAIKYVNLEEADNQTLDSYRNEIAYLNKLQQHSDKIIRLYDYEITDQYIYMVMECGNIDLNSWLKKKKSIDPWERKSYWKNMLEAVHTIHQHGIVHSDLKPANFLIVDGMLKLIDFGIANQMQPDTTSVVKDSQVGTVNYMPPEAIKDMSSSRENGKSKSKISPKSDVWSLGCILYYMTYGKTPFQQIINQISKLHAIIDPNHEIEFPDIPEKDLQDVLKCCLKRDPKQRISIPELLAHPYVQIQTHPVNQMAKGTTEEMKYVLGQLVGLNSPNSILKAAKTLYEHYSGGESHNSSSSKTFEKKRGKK

Compound | assay | setting | quantity | result
O=C(NC[C@@H]1[C@H]2CN(C(=O)OCc3cc(C(F)(F)F)cc(C(F)(F)F)c3)C[C@@H]12)c1ccc2[nH]nnc2c1 | cell-free assay, competition with immobilised ligand | 1 µM | remaining binding | 91%
N#CCCc1ccc2c(c1)-c1[nH]c3ccc([N+](=O)[O-])cc3c1CC(=O)N2 | cell-free assay | 0.5 µM | remaining signal | 71.7%
COc1cc(Cl)c(C(=O)N[C@@H](CN[C@H]2CC[C@@H](N)CC2)Cc2ccc(C#N)cc2)cc1-c1ccc(CN[C@H](C)c2ccc(C)cc2)o1 | enzyme activity, inhibitor | 1 µM | remaining activity | 95%
NS(=O)(=O)c1cc(NC(=O)C2(c3ccccc3Cl)CC2)ccc1Oc1cccc(Cl)c1 | cell-free assay, competition with immobilised ligand | 1 µM | remaining binding | 100%
CCN1CCC2(CC1)NC(=O)c1c(c3ccc(Cl)c(Cl)c3n1C)C2C#N (racemic) | thermal stability, DSF | 10 µM | ΔTm | 0.6 °C
O=C(Nc1cccnn1)N1CCC(=Cc2cccc(Oc3ccc(C(F)(F)F)cn3)c2)CC1 | cell-free assay, competition with immobilised ligand | 1 µM | remaining binding | 100%
C#Cc1cccc(Nc2ncnc3cc(OCCOC)c(OCCOC)cc23)c1 | cell-free assay | 0.5 µM | remaining signal | 91.8%
Cc1c[nH]c2nccc(Oc3c(F)cc(Nc4cc(Cl)nc(N)n4)cc3F)c12 | cell-free assay, competition with immobilised ligand | 0.1 µM | remaining binding | 96%
Cn1c2c(c3ccc(Cl)c(Cl)c31)C(C#N)C1(CCN(C(=O)OC(C)(C)C)CC1)NC2=O (racemic) | thermal stability, DSF | 10 µM | ΔTm | 0 °C
Cc1ccc(NC(=O)c2ccc(CN3CCN(C)CC3)cc2)cc1Nc1nc(-c2cccnc2)cs1 | cell-free assay | 0.5 µM | remaining signal | 112%
COc1cc(Nc2cnc(C#N)c(O[C@H](C)CN(C)C)n2)ncc1-c1cnn(C)c1 | enzyme activity, inhibitor, radiometric | 10 µM | remaining activity | 74%
FC(F)c1nc2ccccc2n1-c1nc(N2CCOCC2)nc(N2CCOCC2)n1 | enzyme activity, inhibitor | 10 µM | remaining activity | 88%
FC(F)(F)Oc1cccc(-c2cnc3ccc(-c4ccncc4)nn23)c1 | enzyme activity, inhibitor, radiometric | 1 µM | activity vs control | 70%
Cc1nccc(COC(=O)N2C[C@@H]3[C@@H](CNC(=O)c4ccc5[nH]nnc5c4)[C@@H]3C2)n1 | cell-free assay, competition with immobilised ligand | 1 µM | remaining binding | 89%
Cn1c2c(Cl)c(Cl)ccc2c2cn[nH]c(=O)c21 | thermal stability, DSF | 10 µM | ΔTm | 0.6 °C
O=C(N1CCS(=O)(=O)CC1)N1C[C@H](c2ccc(OC(F)(F)F)cc2)C[C@H](c2nc(C3CC3)no2)C1 | cell-free assay, competition with immobilised ligand | 1 µM | remaining binding | 82%
CC(C)(C)c1nc(-c2cccc(NS(=O)(=O)c3c(F)cccc3F)c2F)c(-c2ccnc(N)n2)s1 | enzyme activity, inhibitor, radiometric | 1 µM | remaining activity | 92%
CN1CC(Oc2cnc(C#N)cc2-c2ccn3nc(NC(=O)C4CC4)cc3c2)C1 | enzyme activity, inhibitor | 1 µM | inhibition | 12%
CC(C)(O)[C@H]1CC[C@H](Nc2ccc3ncc(-c4cccc(C(F)(F)F)c4)n3n2)CC1 | enzyme activity, inhibitor | 1 µM | remaining activity | 79.8%
O=C(NS(=O)(=O)c1ccc(NCC2CCOCC2)c([N+](=O)[O-])c1)c1ccc(N2CCN(Cc3ccc(C(F)(F)F)cc3-c3ccc(Cl)cc3)CC2)cc1Oc1cnc2[nH]ccc2c1 | cell-free assay, competition with immobilised ligand | 1 µM | remaining binding | 100%
Cn1c2c(c3ccc(Cl)c(Cl)c31)C(C#N)C(C)(C)NC2=O (stereo not shown) | thermal stability, DSF | 10 µM | ΔTm | 1.2 °C
Nc1nc(Nc2ccc(S(N)(=O)=O)cc2)nn1C(=O)c1c(F)cccc1F | cell-free assay | 0.5 µM | remaining signal | 77.5%
